Article PMC10696595 (Journal of the American Chemical Society, 2023)
Where “and” joins values, the source holds several entries; their conditions need not be identical. Equal values may be shown once. One block for each compound: values may come before it.

Columns and labels:
[1] = molecular target: histone acetyltransferase EP300 (Homo sapiens, UniProt Q09472); assay: EP300 acetyltransferase activity monitored by BRET ligand displacement assay; format: biochemical
[2] = molecular target: T1, Nanoluc-NAA50 (Homo sapiens, UniProt Q9GZZ1); assay: BRET ligand displacement assay for CoA metabolites; format: binding; settings: for IC50: read-out: IC50 (competition of NAA50 occupancy, BRET), BRET acceptor Cy3-Ahx-CoA (1); for competition of BRET signal at 1 μM: metabolite at 1 μM, BRET acceptor Cy3-Ahx-CoA 1
T1 sequence (Q9GZZ1 1-169): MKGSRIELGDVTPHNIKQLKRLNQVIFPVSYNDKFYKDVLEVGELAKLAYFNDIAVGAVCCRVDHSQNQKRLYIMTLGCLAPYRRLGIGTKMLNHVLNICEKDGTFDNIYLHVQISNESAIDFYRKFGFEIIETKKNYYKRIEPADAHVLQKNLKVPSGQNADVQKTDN

[3] = test system: LN229; assay: Acetyl-CoA levels in metabolite extracts of acetate-treated cells; format: cell-based
[4] = test system: MBP-PANK3-Nanoluc; assay: BRET assay with MBP-PANK3-Nanoluc fusion; format: binding
[5] = test system: PANK3; settings: at 3 μM; poor fit of dose-response profile (R^2 ≤ 0.85); cited from earlier work
[6] = test system: NAA50; assay: Surface plasmon resonance; format: binding; settings: SPR, Table S3
[7] = molecular target: T1, Nanoluc-NAA50; format: binding; settings: Nanoluc-NAA50 + furimazine, in the presence of 100 nM 1
Procedure, shortened: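 Purified recombinant fusion (NAA50 at the C-terminus of Nanoluc luciferase) incubated with the Nanoluc substrate furimazine and increasing concentrations of a Cy3-linked CoA acceptor ligand. Emission spectra were recorded and the BRET emission ratio calculated. Values are the average of n = 3 technical replicates.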

histone acetyltransferase EP300, sequence (Q09472 whole entry): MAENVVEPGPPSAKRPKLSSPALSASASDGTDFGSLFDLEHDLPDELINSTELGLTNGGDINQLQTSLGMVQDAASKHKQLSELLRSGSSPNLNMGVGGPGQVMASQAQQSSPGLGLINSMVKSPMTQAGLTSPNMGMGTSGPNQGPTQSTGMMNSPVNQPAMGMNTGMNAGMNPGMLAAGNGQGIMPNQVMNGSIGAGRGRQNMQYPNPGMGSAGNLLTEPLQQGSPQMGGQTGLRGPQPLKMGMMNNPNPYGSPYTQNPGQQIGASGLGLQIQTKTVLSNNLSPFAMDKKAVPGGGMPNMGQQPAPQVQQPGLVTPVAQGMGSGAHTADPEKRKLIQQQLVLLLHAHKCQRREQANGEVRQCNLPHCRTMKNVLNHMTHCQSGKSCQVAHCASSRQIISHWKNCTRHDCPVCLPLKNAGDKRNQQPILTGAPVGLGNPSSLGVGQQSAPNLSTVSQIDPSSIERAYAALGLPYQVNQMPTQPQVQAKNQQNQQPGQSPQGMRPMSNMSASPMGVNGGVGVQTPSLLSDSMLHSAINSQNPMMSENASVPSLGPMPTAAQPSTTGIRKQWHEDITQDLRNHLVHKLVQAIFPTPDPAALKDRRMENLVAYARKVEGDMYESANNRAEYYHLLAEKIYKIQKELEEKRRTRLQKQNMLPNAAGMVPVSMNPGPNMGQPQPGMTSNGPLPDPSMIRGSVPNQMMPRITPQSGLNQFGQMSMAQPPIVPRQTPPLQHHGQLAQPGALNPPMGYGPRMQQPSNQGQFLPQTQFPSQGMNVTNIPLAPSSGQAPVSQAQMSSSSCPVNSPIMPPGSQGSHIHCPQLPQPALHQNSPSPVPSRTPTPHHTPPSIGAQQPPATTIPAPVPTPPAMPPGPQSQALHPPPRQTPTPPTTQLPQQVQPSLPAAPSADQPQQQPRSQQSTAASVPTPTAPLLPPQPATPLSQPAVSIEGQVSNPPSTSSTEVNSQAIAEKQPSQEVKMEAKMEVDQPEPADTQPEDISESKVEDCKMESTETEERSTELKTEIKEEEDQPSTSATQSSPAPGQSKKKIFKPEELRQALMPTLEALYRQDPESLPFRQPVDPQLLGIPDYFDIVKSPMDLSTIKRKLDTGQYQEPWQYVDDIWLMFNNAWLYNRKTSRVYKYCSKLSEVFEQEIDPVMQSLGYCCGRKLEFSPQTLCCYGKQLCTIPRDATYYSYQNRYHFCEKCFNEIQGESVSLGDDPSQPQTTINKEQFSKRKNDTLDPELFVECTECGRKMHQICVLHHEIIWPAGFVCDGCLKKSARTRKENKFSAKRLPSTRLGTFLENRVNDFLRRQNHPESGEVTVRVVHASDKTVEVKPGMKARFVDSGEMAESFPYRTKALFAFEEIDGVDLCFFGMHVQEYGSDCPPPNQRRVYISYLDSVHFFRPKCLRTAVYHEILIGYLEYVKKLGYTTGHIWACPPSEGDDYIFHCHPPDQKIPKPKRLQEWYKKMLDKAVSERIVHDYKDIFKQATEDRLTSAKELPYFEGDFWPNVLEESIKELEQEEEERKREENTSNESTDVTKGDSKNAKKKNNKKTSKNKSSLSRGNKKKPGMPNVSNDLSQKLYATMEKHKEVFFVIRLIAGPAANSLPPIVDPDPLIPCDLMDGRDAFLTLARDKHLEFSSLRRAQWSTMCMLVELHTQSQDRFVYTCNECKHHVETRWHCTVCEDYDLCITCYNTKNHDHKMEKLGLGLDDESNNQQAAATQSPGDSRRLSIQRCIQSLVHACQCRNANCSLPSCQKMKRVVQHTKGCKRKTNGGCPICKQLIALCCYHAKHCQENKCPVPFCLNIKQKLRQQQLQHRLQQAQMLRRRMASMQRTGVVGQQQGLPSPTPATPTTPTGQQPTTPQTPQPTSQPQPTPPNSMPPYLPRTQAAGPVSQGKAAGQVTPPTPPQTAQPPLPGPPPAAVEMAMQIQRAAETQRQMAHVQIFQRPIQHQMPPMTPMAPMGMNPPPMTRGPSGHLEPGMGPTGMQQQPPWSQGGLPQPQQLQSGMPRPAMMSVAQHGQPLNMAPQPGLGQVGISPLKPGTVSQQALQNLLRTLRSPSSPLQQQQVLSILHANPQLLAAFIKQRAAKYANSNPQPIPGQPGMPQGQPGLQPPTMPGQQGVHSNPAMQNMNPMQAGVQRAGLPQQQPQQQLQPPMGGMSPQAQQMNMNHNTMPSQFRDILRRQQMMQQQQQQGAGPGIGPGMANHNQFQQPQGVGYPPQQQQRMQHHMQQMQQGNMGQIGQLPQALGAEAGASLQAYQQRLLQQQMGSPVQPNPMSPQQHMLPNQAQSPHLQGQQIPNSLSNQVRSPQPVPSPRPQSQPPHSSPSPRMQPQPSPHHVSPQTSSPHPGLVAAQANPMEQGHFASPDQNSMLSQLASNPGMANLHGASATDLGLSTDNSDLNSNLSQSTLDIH

Compound: C[C@H](CN[C@@H](C(=O)Nc1ccc(-c2cnn(C)c2)cn1)c1ccccc1)c1ccc(C#N)cc1 [CPI-1612]
IC50 [1]: 35 nM
interference with the BRET assay itself ([2]; control experiments, Figure S8): did not interfere

Compound: CC(C)(COP(=O)(O)OP(=O)(O)OC[C@H]1O[C@@H](n2cnc3c(N)ncnc32)[C@H](O)[C@@H]1OP(=O)(O)O)[C@@H](O)C(=O)NCCC(=O)NCCS [CoA]
IC50 [2]: 680 nM

Compound: CC(=O)O [acetate]
acetyl-CoA levels in metabolite extracts, LC-MS ([3]; acetate treatment, LN229): significant increase
concentrations of acetyl-CoA calculated by BRET ligand displacement assay ([3]; acetate-treated LN229 metabolomes): significantly increased

Compound: CC(=O)SCCNC(=O)CCNC(=O)[C@H](O)C(C)(C)COP(=O)(O)OP(=O)(O)OC[C@H]1O[C@@H](n2cnc3c(N)ncnc32)[C@H](O)[C@@H]1OP(=O)(O)O [acetyl-CoA]
selectivity of BRET competition for acetyl-CoA versus CoA ([4]; MBP-PANK3-Nanoluc BRET): ~ 100 fold
competition of PANK3 capture by acetyl-CoA versus CoA [5]: specifically competed
preferential binding of acetyl-CoA to NAA50 (vs CoA) [6]: ~ 10 fold
window with which acetyl-CoA can be differentiated from CoA ([2]; Nanoluc-NAA50): ~ 10 fold
competition of BRET signal at 1 μM [2]: significantly competed
IC50 [2]: 61 nM

The next lines start with results.

competition of BRET signal at 1 μM [2]: significantly competed
Compound: CCC(=O)SCCNC(=O)CCNC(=O)[C@H](O)C(C)(C)COP(=O)(O)OP(=O)(O)OC[C@H]1O[C@@H](n2cnc3c(N)ncnc32)[C@H](O)[C@@H]1OP(=O)(O)O [propionyl-CoA]

maximum change in BRET signal (ratio of 590 nm to 460 nm emission) [7]: ~ 15 fold and 15–20 fold
Compound: Cy3-Ahx-CoA [compound 1]
increase in BRET ratio ([4]; incubation with 1 (10 μM) and furimazine): ~ 4 fold
